Reference: the M2OR odorant receptor database
Positions count from the first letter of the chain named.

Legend:
Conditions in all cases: stereoisomer not certain
[1] = target: T1, OR2J2 (Homo sapiens) (UniProt O76002)
T1 sequence (whole entry): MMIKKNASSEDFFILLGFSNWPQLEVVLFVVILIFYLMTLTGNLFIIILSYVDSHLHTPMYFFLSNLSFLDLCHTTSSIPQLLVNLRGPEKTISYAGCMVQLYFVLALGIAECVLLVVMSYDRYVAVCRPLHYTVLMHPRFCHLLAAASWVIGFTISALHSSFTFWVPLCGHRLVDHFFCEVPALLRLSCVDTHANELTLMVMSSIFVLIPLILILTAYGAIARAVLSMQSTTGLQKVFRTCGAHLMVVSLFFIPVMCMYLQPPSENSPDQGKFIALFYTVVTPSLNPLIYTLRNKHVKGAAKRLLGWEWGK
In short: (§1)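 Whether a receptor–molecule pair is responsive (active) rests on the original authors' judgment that its measured signal was statistically different from baseline. Pairs without that judgment are non-responsive (inactive). Sources used varied assay methods, commonly transient luciferase assays in mammalian cell lines.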

[2] = target: T2, OR2J1 (Homo sapiens) (UniProt Q9GZK6)
T2 sequence (whole entry): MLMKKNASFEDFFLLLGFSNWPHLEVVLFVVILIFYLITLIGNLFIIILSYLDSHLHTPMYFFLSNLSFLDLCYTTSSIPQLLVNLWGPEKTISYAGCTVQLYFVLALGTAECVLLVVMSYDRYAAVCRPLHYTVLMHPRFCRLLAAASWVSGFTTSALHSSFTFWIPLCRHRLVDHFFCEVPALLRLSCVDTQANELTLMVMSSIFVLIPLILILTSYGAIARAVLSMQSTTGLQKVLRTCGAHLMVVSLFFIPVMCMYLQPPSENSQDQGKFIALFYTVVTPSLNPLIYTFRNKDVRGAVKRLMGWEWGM
In short: as §1

[3] = target: T3, OR2J3 (Homo sapiens) (UniProt O76001)
T3 sequence (whole entry): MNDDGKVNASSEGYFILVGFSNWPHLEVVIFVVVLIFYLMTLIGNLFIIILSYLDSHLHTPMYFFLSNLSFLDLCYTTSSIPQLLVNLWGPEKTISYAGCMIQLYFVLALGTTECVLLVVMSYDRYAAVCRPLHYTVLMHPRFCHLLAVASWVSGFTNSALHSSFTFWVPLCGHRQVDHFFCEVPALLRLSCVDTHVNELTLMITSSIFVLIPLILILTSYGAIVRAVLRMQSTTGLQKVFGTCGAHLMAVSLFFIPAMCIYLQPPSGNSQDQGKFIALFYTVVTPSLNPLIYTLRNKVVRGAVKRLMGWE
In short: as §1

[4] = target: T4, OR2K2 (Homo sapiens) (UniProt Q8NGT1)
T4 sequence (whole entry): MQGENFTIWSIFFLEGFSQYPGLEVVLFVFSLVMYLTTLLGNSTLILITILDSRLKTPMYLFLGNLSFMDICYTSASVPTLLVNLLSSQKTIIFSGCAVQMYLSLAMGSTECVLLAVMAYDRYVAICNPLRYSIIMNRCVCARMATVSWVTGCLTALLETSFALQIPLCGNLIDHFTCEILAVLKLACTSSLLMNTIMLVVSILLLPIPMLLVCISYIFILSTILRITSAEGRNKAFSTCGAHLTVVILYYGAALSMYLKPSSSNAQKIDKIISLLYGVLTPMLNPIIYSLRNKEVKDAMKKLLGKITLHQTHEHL
In short: as §1

[5] = target: T5, OR2L13 (Homo sapiens) (UniProt Q8N349)
T5 sequence (whole entry): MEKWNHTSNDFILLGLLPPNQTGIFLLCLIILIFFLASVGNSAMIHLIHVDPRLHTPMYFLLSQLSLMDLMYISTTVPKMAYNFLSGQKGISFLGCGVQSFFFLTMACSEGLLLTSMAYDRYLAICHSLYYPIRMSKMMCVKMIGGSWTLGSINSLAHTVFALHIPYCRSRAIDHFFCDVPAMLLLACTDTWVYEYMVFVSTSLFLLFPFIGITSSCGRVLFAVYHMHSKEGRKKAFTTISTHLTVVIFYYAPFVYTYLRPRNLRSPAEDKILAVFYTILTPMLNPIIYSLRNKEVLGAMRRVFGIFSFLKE
In short: as §1

[6] = target: T6, OR2L2 (Homo sapiens) (UniProt Q8NH16)
T6 sequence (whole entry): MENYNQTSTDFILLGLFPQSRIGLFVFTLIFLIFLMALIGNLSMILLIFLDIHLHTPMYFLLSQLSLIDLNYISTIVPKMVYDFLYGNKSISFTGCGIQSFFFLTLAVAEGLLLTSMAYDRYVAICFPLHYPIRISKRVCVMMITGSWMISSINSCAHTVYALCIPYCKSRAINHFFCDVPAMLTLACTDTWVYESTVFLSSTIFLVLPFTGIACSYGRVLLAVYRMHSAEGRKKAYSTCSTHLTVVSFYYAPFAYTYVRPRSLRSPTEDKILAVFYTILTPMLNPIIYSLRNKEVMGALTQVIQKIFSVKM
In short: as §1

[7] = target: T7, OR2L3 (Homo sapiens) (UniProt Q8NG85)
T7 sequence (whole entry): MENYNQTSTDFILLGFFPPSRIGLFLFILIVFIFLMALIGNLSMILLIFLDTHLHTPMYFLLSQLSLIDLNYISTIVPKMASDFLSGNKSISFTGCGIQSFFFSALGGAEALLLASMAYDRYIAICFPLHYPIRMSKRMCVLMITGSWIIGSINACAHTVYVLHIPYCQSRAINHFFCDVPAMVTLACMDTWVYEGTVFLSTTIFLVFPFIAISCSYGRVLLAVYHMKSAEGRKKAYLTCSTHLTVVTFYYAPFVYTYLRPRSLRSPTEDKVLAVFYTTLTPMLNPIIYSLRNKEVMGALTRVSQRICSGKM
In short: as §1

[8] = target: T8, OR2L5 (Homo sapiens) (UniProt Q8NG80)
T8 sequence (whole entry): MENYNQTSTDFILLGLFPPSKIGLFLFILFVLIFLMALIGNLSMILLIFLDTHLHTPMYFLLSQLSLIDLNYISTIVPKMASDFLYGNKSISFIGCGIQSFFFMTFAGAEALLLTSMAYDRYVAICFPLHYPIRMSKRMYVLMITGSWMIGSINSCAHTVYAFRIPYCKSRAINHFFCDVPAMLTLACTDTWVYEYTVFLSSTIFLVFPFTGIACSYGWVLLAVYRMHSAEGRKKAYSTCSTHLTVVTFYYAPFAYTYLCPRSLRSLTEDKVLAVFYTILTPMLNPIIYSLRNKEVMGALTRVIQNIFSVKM
In short: as §1

[9] = target: T9, OR2L8 (Homo sapiens) (UniProt Q8NGY9)
T9 sequence (whole entry): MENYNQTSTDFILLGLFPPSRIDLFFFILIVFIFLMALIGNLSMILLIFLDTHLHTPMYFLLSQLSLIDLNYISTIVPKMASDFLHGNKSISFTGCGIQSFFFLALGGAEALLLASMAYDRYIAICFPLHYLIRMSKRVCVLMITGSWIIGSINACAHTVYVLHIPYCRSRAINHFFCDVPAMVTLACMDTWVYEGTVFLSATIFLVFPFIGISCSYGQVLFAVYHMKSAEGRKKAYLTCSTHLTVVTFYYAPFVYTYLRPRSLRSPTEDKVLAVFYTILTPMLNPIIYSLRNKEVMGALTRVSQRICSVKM
In short: as §1

[10] = target: T10, OR2M2 (Homo sapiens) (UniProt Q96R28)
T10 sequence (whole entry): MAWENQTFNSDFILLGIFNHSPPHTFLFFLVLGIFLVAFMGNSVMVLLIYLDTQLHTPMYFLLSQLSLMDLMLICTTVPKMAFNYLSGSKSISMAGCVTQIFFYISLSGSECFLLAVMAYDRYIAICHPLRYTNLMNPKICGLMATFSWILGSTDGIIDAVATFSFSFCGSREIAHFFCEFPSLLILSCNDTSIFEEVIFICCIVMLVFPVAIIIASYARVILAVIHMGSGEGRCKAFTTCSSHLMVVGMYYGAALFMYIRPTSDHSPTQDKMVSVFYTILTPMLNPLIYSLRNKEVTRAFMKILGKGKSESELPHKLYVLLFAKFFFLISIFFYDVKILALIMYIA
In short: as §1

[11] = target: T11, OR2M3 (Homo sapiens) (UniProt Q8NG83)
T11 sequence (whole entry): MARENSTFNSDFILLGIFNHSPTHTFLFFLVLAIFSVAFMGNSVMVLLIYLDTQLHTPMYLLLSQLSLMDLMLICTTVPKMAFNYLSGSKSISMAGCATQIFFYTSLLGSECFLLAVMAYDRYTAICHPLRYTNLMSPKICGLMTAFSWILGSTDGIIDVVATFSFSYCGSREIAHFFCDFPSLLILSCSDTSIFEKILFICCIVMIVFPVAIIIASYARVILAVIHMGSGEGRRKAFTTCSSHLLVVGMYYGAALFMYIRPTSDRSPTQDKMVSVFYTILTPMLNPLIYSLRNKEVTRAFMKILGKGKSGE
In short: as §1

[12] = system: T12, OR2H2
T12 sequence (whole entry): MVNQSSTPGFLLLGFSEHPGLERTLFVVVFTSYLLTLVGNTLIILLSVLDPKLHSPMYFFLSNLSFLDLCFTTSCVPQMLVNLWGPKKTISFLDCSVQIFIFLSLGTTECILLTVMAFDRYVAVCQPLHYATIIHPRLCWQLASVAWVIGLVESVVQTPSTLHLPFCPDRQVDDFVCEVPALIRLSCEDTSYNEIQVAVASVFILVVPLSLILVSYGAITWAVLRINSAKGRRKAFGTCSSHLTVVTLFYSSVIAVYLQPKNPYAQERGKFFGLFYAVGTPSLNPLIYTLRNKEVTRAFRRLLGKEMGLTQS
In short: as §1

[13] = system: T13, OR2J1 L14I V182A
T13 sequence (whole entry): T2 sequence (whole entry) with L14I, V182A
In short: as §1

[14] = system: T14, OR2J3
T14 sequence (whole entry): T3 sequence (whole entry) with V228I, I261M
In short: as §1

[15] = system: OR2J1
In short: as §1

[16] = system: T15, OR2J2
T15 sequence (whole entry): T1 sequence (whole entry) with H74Y, A111T, A146V, A218T
In short: as §1

Measured: odorant receptor agonist call;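 note: active if original authors judged signal statistically different from baseline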

COc1cc(C(=O)O)ccc1O
inactive: [1]

CCCCCC(S)C(C)CO (stereo not given)
inactive: [2] | [1] | [3] | [4] | [5] | [6] | [7] | [8] | [9] | [10] | [11]

CC(=O)OCC=C(C)C
inactive: [1]

CC(=O)OCc1ccccc1
inactive: [1]

CCCC(=O)C(C)=O
inactive: [1]

CC(=O)c1c(C)c([N+](=O)[O-])c(C(C)(C)C)c([N+](=O)[O-])c1C
inactive: [2] | [1] | [3] | [4] | [5] | [7] | [8] | [9] | [10] | [11]

c1ccccc1
inactive: [1]

CCCCCCC=CCCC=O
inactive: [12] | [2] | [13] | [1] | [3] | [14] | [4] | [5] | [6] | [7] | [8] | [9] | [10] | [11]

C=C(C)C1CCC(C)C(=O)C1 (stereo not given)
inactive: [1]

CC(CO)CS (stereo not given)
inactive: [2] | [1] | [3] | [4] | [5] | [6] | [7] | [8] | [9] | [10] | [11]

CCCCCCCCC(=O)O
inactive: [1]

O=C1CCOc2ccccc21
inactive: [1]

O=c1ccc2ccccc2o1
inactive: [15] | [5] | [11]
active: [1]

CCCCCC(=O)CC
inactive: [1]

CC1=C(O)C(=O)C(C)O1 (stereo not given)
inactive: [12] | [2] | [13] | [16] | [3] | [14] | [4] | [5] | [6] | [7] | [8] | [9] | [10] | [11]

CCC1OC(=O)C(O)=C1C (stereo not given)
inactive: [12] | [2] | [13] | [16] | [3] | [14] | [4] | [5] | [6] | [7] | [8] | [9] | [10] | [11]

CCC1OC(C)=C(O)C1=O (stereo not given)
inactive: [12] | [2] | [13] | [16] | [3] | [14] | [4] | [5] | [6] | [7] | [8] | [9] | [10] | [11]

Cc1cnc(C)c(C)n1
inactive: [12] | [2] | [13] | [16] | [3] | [14] | [4] | [5] | [6] | [7] | [8] | [9] | [10] | [11]
